In article PMC3983365 (Journal of medicinal chemistry, 2014):

Tests used:
Hsp90 = Hsp90 binding assay; conditions: read-out: Hsp90 binding; binding to SKBr3 cell extracts; competition with GM-Cy3B
[1] = LC/MS–MS analyses of cellular extracts; type: in vitro ADME; conditions: after 10 min of incubation; data not shown
PARP = PARP cleavage by Western blot in SKBr3; type: cell-based; conditions: Homo sapiens, SK-BR-3, read-out: cPARP (PARP cleavage)
In short: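 SK-BR-3 cells grown in DME/F12 with 10% FBS, 1% L-glutamine and penicillin/streptomycin to 60–70% confluence, then exposed to test compound or DMSO vehicle. Lysed in 50 mM Tris pH 7.4, 150 mM NaCl, 1% NP-40; protein by BCA. 10–50 μg lysate run on SDS–PAGE, blotted to nitrocellulose, probed with rabbit anti-PARP p85 fragment (1:500), then peroxidase secondary (1:3000).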

Hsp70 = conditions: read-out: Kd for Hsp70; cited from earlier work
scanMAX 402 kinase panel = assay: scanMAX kinase screen; type: binding; conditions: at 10 μM
In short: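 Competition binding: DNA-tagged kinases (T7 phage in BL21-derived E. coli lysates, or HEK-293-expressed) mixed with biotinylated-ligand streptavidin magnetic beads and test compound (10 μM; 40× DMSO stocks) in SeaBlock/0.17× PBS/Tween 20/6 mM DTT, 1 h RT. Beads washed, eluted 30 min with 0.5 μM free ligand; bound kinase by qPCR. S-score: kinases bound divided by distinct non-mutant kinases tested.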

c-Met = c-Met (Homo sapiens, UniProt P08581); assay: scanMAX kinase screen, c-Met; type: binding; conditions: at 10 μM
Chain of c-Met (P08581 25-1390): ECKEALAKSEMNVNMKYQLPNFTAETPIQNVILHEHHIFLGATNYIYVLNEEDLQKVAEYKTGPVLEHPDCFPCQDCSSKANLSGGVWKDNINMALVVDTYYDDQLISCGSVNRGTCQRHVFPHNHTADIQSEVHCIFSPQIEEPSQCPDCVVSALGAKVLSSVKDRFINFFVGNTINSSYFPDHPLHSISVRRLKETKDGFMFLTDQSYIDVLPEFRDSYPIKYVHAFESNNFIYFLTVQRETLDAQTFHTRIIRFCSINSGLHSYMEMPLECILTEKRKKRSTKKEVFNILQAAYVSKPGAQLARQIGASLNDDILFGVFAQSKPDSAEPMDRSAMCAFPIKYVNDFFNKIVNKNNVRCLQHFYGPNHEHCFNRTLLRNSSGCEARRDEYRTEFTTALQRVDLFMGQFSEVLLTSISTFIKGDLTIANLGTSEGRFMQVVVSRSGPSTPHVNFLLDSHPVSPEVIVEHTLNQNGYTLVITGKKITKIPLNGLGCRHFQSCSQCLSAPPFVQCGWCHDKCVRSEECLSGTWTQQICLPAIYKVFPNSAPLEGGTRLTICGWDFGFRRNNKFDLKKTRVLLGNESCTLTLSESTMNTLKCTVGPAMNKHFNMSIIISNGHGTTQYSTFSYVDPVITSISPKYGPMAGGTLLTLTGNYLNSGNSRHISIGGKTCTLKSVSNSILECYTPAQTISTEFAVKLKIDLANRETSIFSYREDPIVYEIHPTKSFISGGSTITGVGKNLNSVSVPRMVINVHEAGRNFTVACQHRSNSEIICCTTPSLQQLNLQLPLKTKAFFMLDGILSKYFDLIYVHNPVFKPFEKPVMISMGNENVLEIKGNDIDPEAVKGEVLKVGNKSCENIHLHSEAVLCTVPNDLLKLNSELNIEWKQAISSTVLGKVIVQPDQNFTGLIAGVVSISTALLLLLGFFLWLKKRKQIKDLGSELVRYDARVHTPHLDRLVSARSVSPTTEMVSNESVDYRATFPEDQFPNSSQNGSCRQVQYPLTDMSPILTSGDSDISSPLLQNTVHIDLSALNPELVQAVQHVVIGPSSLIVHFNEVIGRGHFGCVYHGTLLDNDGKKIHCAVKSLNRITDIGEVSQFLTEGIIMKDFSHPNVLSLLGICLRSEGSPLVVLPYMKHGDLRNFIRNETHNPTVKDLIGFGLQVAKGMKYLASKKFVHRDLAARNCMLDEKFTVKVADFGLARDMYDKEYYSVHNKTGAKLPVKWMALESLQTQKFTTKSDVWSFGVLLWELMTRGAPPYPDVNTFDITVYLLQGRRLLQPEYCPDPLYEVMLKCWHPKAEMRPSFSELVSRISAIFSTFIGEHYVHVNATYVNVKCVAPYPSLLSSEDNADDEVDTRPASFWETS
In short: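 Kinase-tagged T7 phage (BL21-derived E. coli host) or HEK-293-made DNA-tagged kinase competed against an immobilised active-site ligand on streptavidin magnetic beads, with test compound at 10 μM (from 40× DMSO stock). Run in SeaBlock/PBS/Tween/DTT binding buffer for 1 h at room temperature. Beads then washed and eluted with 0.5 μM non-biotinylated ligand; kinase in eluate quantified by qPCR.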

Aqueous solubility = type: physicochemical

`C=CC(=O)Nc1cc(N)nc(Sc2c(OCC)nc(N3CCN(C)CC3)nc2OCC)n1` [20a, N-(6-Amino-2-((4,6-diethoxy-2-(4-methylpiperazin-1-yl)-pyrimidin-5-yl)thio)pyrimidin-4-yl)acrylamide] showed an IC50 (Hsp90) greater than 500 µM.
In the case of `O=c1c(O)c(-c2cc(O)c(O)c(O)c2)oc2cc(O)cc(O)c12` [compound 4, myricetin, reference compound], the “stability in the cells (agent detected in cellular extracts)” value [1] is reported as “virtually undetectable” and the EC50 (PARP) is reported as greater than 100 µM.
For `C=CC(=O)Nc1ccnc(Sc2c(OC)nc(N3CCN(C)CC3)nc2OC)n1` [27a, N-(2-((4,6-Dimethoxy-2-(4-methylpiperazin-1-yl)pyrimidin-5-yl)-thio)pyrimidin-4-yl)acrylamide], the IC50 (Hsp90) was greater than 500 µM.
`C=CC(=O)Nc1cc(N)nc(Sc2c(OC)nc(N3CCN(C)CC3)nc2OCCOCCOCCOCCO)n1` [45a] gave an IC50 (Hsp90) greater than 500 µM.
In the case of `Nc1ncnc2c1ncn2[C@@H]1O[C@H](COP(=O)(O)OP(=O)(O)O)[C@@H](O)[C@H]1O` [ADP], the Kd (Hsp70) is given as 0.11 to 0.5 µM.
In the case of `N#Cc1ccc(COC[C@H]2O[C@@H](n3c(NCc4ccc(Cl)c(Cl)c4)nc4c(N)ncnc43)[C@H](O)[C@@H]2O)cc1` [compound 7, reference compound], the Kd (Hsp70) is listed as 0.3 µM.
In the case of `C=C(C)C(=O)Nc1ccnc(Sc2c(C)nc(N3CCN(C)CC3)nc2C)n1` [42c, N-(2-((4,6-Dimethyl-2-(4-methylpiperazin-1-yl)pyrimidin-5-yl)-thio)pyrimidin-4-yl)methacrylamide], the IC50 (Hsp90) is reported as greater than 500 µM.
For `C=CC(=O)Nc1ccnc(Sc2c(C)nc(N3CCN(C)CC3)nc2C)n1` [42a, N-(2-((4,6-Dimethyl-2-(4-methylpiperazin-1-yl)pyrimidin-5-yl)-thio)pyrimidin-4-yl)acrylamide], the IC50 (Hsp90) was greater than 500 µM and the EC50 (PARP) was 5 µM.
For `C=CC(=O)Nc1cccc(Sc2c(OC)nc(N3CCOCC3)nc2OC)c1` [compound 37, N-(3-((4,6-Dimethoxy-2-morpholinopyrimidin-5-yl)thio)phenyl)-acrylamide], the IC50 (Hsp90) was greater than 500 µM.
`C=CC(=O)Nc1cc(N)nc(Sc2c(OCC)nc(N3CCCCC3)nc2OCC)n1` [20c, N-(6-Amino-2-((4,6-diethoxy-2-(piperidin-1-yl)pyrimidin-5-yl)-thio)pyrimidin-4-yl)acrylamide] showed an IC50 (Hsp90) greater than 500 µM.
`C=CC(=O)Nc1cc(N)nc(Sc2c(OC)nc(N3CCN(CCOCCOCCOCCO)CC3)nc2OC)n1` [44a] gave an IC50 (Hsp90) greater than 500 µM.
In the case of `C=CC(=O)Nc1cc(N)nc(Sc2c(OC)nc(N3CCN(C)CC3)nc2OC)n1` [17a, N-(6-Amino-2-((4,6-dimethoxy-2-(4-methylpiperazin-1-yl)-pyrimidin-5-yl)thio)pyrimidin-4-yl)acrylamide], the IC50 (Hsp90) is reported as greater than 500 µM, the “activity against the scanMAX 402 kinase panel” value (scanMAX 402 kinase panel) is reported as “inert” and the “kinase hit in scanMAX screen” value (c-Met) is reported as “potential low-affinity kinase hit”. It also gave an EC50 (PARP) of 2 µM.
For `C=CC(=O)Nc1ccnc(Sc2c(OC)nc(N3CCCC3)nc2OC)n1` [27d, N-(2-((4,6-Dimethoxy-2-(pyrrolidin-1-yl)pyrimidin-5-yl)thio)-pyrimidin-4-yl)acrylamide], the aqueous solubility (Aqueous solubility) was “poor aqueous solubility” and the IC50 (Hsp90) was greater than 500 µM.
`C=CC(=O)Nc1cc(N)nc(Sc2c(OC)nc(N)nc2OC)n1` [compound 31, N-(6-Amino-2-((2-amino-4,6-dimethoxypyrimidin-5-yl)thio)-pyrimidin-4-yl)acrylamide] gave an IC50 (Hsp90) greater than 500 µM.
